Assay outcomes deposited in PubChem by Sanford-Burnham Center for Chemical Genomics.
SENP1 FRET inh: inhibitors of human SENP1 SUMO protease catalytic domain; Q9P0U3; AID 624204; recombinant SENP1 catalytic domain, CyPet-SUMO1-YPet FRET cleavage; 360,000 compounds, 0.21% hits; inhibition, % at 10 µM;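 active = inhibition at least 30% at 10 µM, raw YFP signal under a set limit, fluorescence ratio 0.5 to 1.5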;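 note: 0% = enzyme with DMSO and 100% = no enzyme wells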
Target sequence (Q9P0U3 419-644 limits assumed): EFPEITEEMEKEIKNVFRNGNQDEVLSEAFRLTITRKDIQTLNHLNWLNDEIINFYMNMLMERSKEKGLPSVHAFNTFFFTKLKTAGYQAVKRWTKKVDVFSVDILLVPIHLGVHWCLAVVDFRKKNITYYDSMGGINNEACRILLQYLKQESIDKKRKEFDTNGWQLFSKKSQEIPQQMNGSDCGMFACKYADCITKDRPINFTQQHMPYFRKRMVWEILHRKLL
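Compound: 10 µM single point, 0.5% DMSO; Test system: hSENP1 catalytic domain, recombinant; Timing: 50 min reaction at room temperature; Technique: FRET, CFP and YFP emission; Control set: no-enzyme wells low, DMSO-plus-enzyme wells high control.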
NR3A LBD binder: NR3A (human) ligand-binding domain modulation; Tm shift relative to glycine control, % at 25 µM; NR3A LBD differential scanning fluorimetry, Tm shift; 0% = protein alone, 100% = glycine-bound protein; 340,000 compounds, 2.5% hits; AID 1259313;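 active = melting temperature shift of at least 10% of the positive control shift, at one fixed dose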
MPTP block: permeability transition pore inhibition. isolated mouse mitochondria, Ca2+ swelling absorbance, 30 min. inhibition, % at 10 µM. 360,000 compounds, 1.4% hits;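 active = inhibition of 50% or more, scaled per plate between neutral and stimulator controls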;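 note: 0% = DMSO wells given calcium and 100% = 1 mM EGTA wells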
EBI2 block: antagonists of human EBI2 receptor | P32249 | EBI2 beta-arrestin recruitment, luminescence, 7a,25-OHC stimulated | inhibition, % at 5 µM | 360,000 compounds, 0.81% hits | AID 651636; in the data active = inhibition above about 38%;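 note: enzyme fragment complementation signal reports receptor beta-arrestin coupling in cells; 0% = agonist plus DMSO wells and 100% = wells without agonist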
Target sequence (P32249 whole entry, looked up, the tested form may be a part): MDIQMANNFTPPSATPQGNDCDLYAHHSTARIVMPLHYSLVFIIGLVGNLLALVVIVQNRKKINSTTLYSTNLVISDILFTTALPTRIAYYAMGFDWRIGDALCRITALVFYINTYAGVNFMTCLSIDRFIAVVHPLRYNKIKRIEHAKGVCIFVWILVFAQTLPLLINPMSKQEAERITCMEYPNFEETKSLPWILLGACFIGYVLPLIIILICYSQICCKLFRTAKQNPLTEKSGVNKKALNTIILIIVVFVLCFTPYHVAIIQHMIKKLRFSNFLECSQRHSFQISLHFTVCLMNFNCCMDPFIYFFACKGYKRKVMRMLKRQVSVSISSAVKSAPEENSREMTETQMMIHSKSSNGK
EBI2 conf: EBI2 (human) antagonism, single concentration confirmation; shares compounds with EBI2 block; inhibition, % at 5 µM; EBI2 beta-arrestin luminescence, 7a,25-OHC antagonism; 2,400 compounds, 29% hits;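 active = inhibition of at least 50%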
EBI2 agonist: activates EBI2, counter-screen for EBI2 antagonists; shares compounds with EBI2 block; 2,400 tested, under 10 active; activation, % at 5 µM; EBI2-expressing cells, agonist mode, luminescence, 60 min; 0% vehicle, 100% 7α,25-dihydroxycholesterol control;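 active = activation of at least 50%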
bGal counter: beta-galactosidase inhibition counter-screen | shares compounds with EBI2 block | 2,400 compounds, 1% hits | inhibition, % at 5 µM | purified beta-galactosidase, luminescent Galacton Star, 15 min | AID 652176;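 active = replicate-average signal at least 3 plate SD below neutral wells, shown as high inhibition, flagging enzyme-inhibiting false positives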;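 note: 0% = DMSO wells with enzyme and 100% = wells lacking enzyme; higher means stronger loss of beta-gal luminescence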
Starred values were filed as active, the others as inactive; . = no result shown. In the library only some 4.4% were active in any assay of this set; here they are far more common.

SMILES | SENP1 FRET inh | NR3A LBD binder | MPTP block | EBI2 block | EBI2 conf | EBI2 agonist | bGal counter
CCOC(=O)c1c(-c2ccccc2)csc1NC(=O)/C(C#N)=C/c1ccc(OC)c(OC)c1 | -23 | -1 | 1 | 20 | . | . | .
COc1ccc(-c2cc(C(=O)N3CCN(S(=O)(=O)c4ccccc4)CC3)[nH]n2)cc1 | 0 | 15* | -1 | 48* | 27 | 0 | 9
COc1ccccc1CCN1CCCC(CN(C)Cc2ccc(OCCO)cc2)C1 (centres undefined) | 0 | 7 | 1 | -13 | . | . | .
COc1ccc(NC(=O)COC(=O)c2ccc3ccccc3n2)cc1 | 7 | 1 | -3 | -3 | . | . | .
Cc1ccc(S(=O)(=O)N[C@H](C(=O)OCC(=O)N2N=C(c3ccc(Cl)cc3)CC2c2ccco2)C(C)C)cc1 (some centres undefined) | -1 | 3 | 0 | 44* | 53* | -1 | -16
CCc1sc(C(=O)N2CCc3cc(OC)c(OC)cc3C2CC(=O)O)cc1C (centres undefined) | 2 | 3 | 1 | 3 | . | . | .
Cc1cc(C)cc(N(CC(=O)NCc2ccco2)S(=O)(=O)c2c(C)noc2C)c1 | 2 | -3 | 0 | 3 | . | . | .
O=C(COCC(=O)Nc1cccc(C(F)(F)F)c1)Nc1cccc(C(F)(F)F)c1 | 3 | 10 | 14 | 15 | . | . | .
COc1ccc(N2CCN(c3nc4ccc(C)cn4c(=O)c3C=O)CC2)cc1 | -10 | 1 | 1 | 4 | . | . | .
COc1cc(/C=N/NC(=O)CC#N)cc(Br)c1O | -7 | 1 | 0 | 0 | . | . | .
CCc1nc2ccc(C(=O)NCCOc3ccc(OC)cc3)cn2c1N(C)Cc1ccc(OC)cc1 | -8 | . | 1 | 62* | 40 | -1 | -14
COc1ccc([C@H]2CC(=O)C=C(c3ccc(C)c(F)c3)C2)cc1 | 2 | -3 | -1 | 53* | 46 | 2 | -2
C=CCn1c(=O)c(C(=O)Nc2ccccc2S(N)(=O)=O)c(O)c2ccccc21 | 1 | -2 | -4 | -1 | . | . | .
O=C1C=C(c2cc(Cl)cc(Cl)c2)C[C@@H](c2ccc(F)cc2)C1 | 2 | -3 | 1 | 48* | 22 | 0 | 6
CCN1CCN(C(=O)Cn2ncc3c([nH]c4ccc(C)cc43)c2=O)CC1 | 5 | 0 | -2 | 15 | . | . | .
O=C(c1ccc(Cl)cc1)c1c[nH]c(C(=O)C(Cl)(Cl)Cl)c1 | 2 | . | -1 | 42* | 47 | 3 | 0
COc1ccccc1NC(=O)Cc1nnc(SCC(=O)NC2CCCCC2C)n1C (centres undefined) | 1 | 0 | -2 | 2 | . | . | .
Cc1nc(-c2c(-c3ccc(O)cc3O)noc2C(F)(F)F)cs1 | 1 | -2 | 3 | 3 | . | . | .
C/C(=N\NC(=O)c1ccccc1-n1cccc1)c1ccccn1 | 0 | . | 0 | 9 | . | . | .
CSc1ccc(CN(C)C(=O)c2cc3ccccc3o2)cc1 | -3 | -1 | -1 | 50* | 12 | 0 | -11
CCOc1ccc(-c2nc(N)ncc2-c2ccc(OC)cc2)c(O)c1 | -6 | -7 | 40 | 69* | 35 | 0 | -11
Cc1cc(OCC(=O)N2CCN(c3ccccn3)CC2)c(C)cc1Br | -1 | 0 | 0 | 53* | 42 | 2 | 0
O=C(Nc1ccc(Oc2ccccc2)nc1)C1CCCCN1Cc1cccc(O)c1 (centres undefined) | 0 | -1 | 2 | 93* | 74* | 0 | 7
O=C(Cc1ccc(F)cc1)N[C@@H]1c2ccccc2CC[C@@H]1O | 2 | 5 | 0 | 0 | . | . | .
Cc1ccc(S(=O)(=O)N(C)c2ccc(C(=O)Nc3ccc(C)cn3)cc2)cc1 | 1 | 0 | 0 | 14 | . | . | .
SMILES | SENP1 FRET inh | NR3A LBD binder | MPTP block | EBI2 block | EBI2 conf | EBI2 agonist | bGal counter
O=C(NCc1ccc(F)cc1)C1CCCN(C(=O)Nc2ccc(F)cc2)C1 (centres undefined) | 4 | -1 | -1 | 51* | 33 | 2 | 1
Cc1cc(N2CCN(c3nc(-c4ccccc4)cs3)CC2)c2ccccc2n1 | 1 | 0 | 4 | 55* | 33 | 1 | 5
CCc1ccc(NC(=O)N2CCC(c3ccccc3)C2)cc1 (centres undefined) | 2 | -1 | 0 | 83* | 63* | 0 | 6
O=C(CSc1ccc(F)cc1)N1CCC(c2nc3ccccc3s2)CC1 | 2 | 1 | 0 | 46* | 15 | -1 | -16
Cn1c(=O)c2c(nc(N/N=C/c3ccc(OC(=O)c4ccco4)cc3)n2Cc2ccccc2Cl)n(C)c1=O | 4 | -10 | 2 | 54* | 34 | 0 | 11
Cc1cc(C)nc(NS(=O)(=O)c2ccc(NS(=O)(=O)c3ccsc3)cc2)n1 | 1 | -3 | 0 | -4 | . | . | .
C=CCN1C(=O)NC(c2ccccc2)(C(F)(F)F)S/C1=C(\C#N)c1nnc(N2CCOCC2)n1-c1ccccc1 (centres undefined) | 1 | -2 | 2 | 53* | 53* | 1 | -12
CN(c1ccccc1)S(=O)(=O)c1ccc(C(=O)NCc2ccc(F)cc2)cc1 | 1 | -11 | 0 | 14 | . | . | .
Cc1cccc2c(C(=O)N3CCN(c4ccccc4)CC3)cc(-c3ccncc3)nc12 | -1 | -2 | -2 | 47* | 28 | 0 | -2
CC(C)CCNc1nnnc2c1sc1nc(N3CCOCC3)c3c(c12)CC(C)(C)SC3 | -42 | -2 | -1 | 52* | 43 | -2 | -3
Cc1ccc(C)c(NC(=O)CCC(=O)NNC(=O)COc2cc(C)ccc2C)c1 | 2 | 2 | 0 | 3 | . | . | .
CCOc1ccc(NC(=S)N2c3ccccc3CC2C)cc1 (centres undefined) | -5 | -5 | 8 | 66* | -5 | 0 | 5
O=C(COC(=O)C12CC3CC(CC(O)(C3)C1)C2)Nc1ccc(Br)cc1F | 1 | 0 | -1 | 0 | . | . | .
CN(Cc1ccccc1)C(=O)COC(=O)c1cc(=O)c2ccccc2o1 | 3 | -2 | 0 | 5 | . | . | .
Cc1ccc(OCc2nnc(SCC(=O)N3c4ccccc4Sc4ccc(Cl)cc43)o2)cc1 | 0 | 0 | 3 | 35 | . | . | .
CN1CCN(NC(=O)/C=C/c2ccc(Br)cc2)CC1 | 1 | -3 | 0 | 78* | 48 | -1 | -9
CNC(=O)CC1C(=O)N(c2ccc(Cl)cc2)C(=S)N1NC(=O)c1cccc(F)c1 (centres undefined) | 6 | 0 | 0 | 1 | . | . | .
O=C(CSc1ccc(Cl)cc1)Nc1ccccc1Oc1ccccc1 | -1 | -2 | 1 | 55* | 24 | 0 | -11
O=C(NC12CC3CC(CC(C3)C1)C2)C1CC(=O)N(c2ccc(Br)cc2)C1 (centres undefined) | 3 | -2 | -5 | 51* | 33 | 1 | 4
CSc1ccc(C2=CC(=O)C[C@H](c3ccc(F)cc3)C2)cc1 | -11 | -1 | 0 | 66* | 50* | -1 | -7
C/C(CC(=O)NCCc1ccccc1)=N\NC(=O)COc1ccc(Br)cc1 | -1 | 1 | -2 | 22 | . | . | .
